Reference: ChEMBL document CHEMBL1138560, “Synthesis of amidine and amide derivatives and their evaluation for anti-inflammatory and analgesic activities” (2009)

Key:
Rattus norvegicus = experiment: Antiinflammatory activity against carrageenan-induced paw edema in Charles Foster albino rat at 50 mg/kg, po administered 30 mins before carrageenan challenge measured after 1 to 3 hrs; format: functional
Summary of the method: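 Groups of five rats, both sexes, 120–160 g, pregnant females excluded; 30 min after oral dose, 0.20 ml of 1% fresh carrageenan in 0.9% NaCl injected into hind-paw plantar aponeurosis; paw volume by water plethysmometer before and 1–3 h after; % inhibition = [1 − Dt/Dc] × 100 versus carrageenan-only control group of five.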

Mus musculus = experiment: Analgesic activity against acetic acid-induced writhes in mouse at 50 mg/kg, po administered 30 mins before acetic acid challenge measured for 60 mins; format: functional
Summary of the method: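 Mice of both sexes, 20–30 g, non-pregnant, groups of five; oral test dose given 30 min before 0.25 ml/mouse of 0.5% acetic acid; writhes counted over the following 60 min; group mean writhes expressed as percent decrease versus untreated control group of five mice.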

Row | SMILES | Activity (Rattus norvegicus) | Activity (Mus musculus)
1 | N=C(/N=c1\scc(-c2ccccc2)n1-c1ccc(Cl)cc1)c1ccccn1 | 17% | 12%
2 | N=C(/N=c1\scc(-c2ccccc2)n1-c1ccc([N+](=O)[O-])cc1)c1ccccn1 | 26% | 18%
3 | N=C(/N=c1\scc(-c2ccccc2)n1-c1ccccc1[N+](=O)[O-])c1ccccn1 | 49% | 
4 | CCOc1ccc(-c2cs/c(=N\C(=N)c3ccccn3)n2-c2ccccc2)cc1 | 0% | 50%
5 | Cc1ccccc1-n1c(-c2ccccc2)cs/c1=N\C(=N)c1ccccn1 | 0% | 50%
6 | COc1ccc(-n2c(-c3ccccc3)cs/c2=N\C(=N)c2ccccn2)cc1 | 17% | 12%
7 | CC(=O)c1ccc(-n2c(-c3ccccc3)cs/c2=N\C(=N)c2ccccn2)cc1 | 20% | 25%
8 | O=C(/N=c1\scc(-c2ccccc2)n1-c1ccc(Cl)cc1)c1cc(=O)[nH]c(=O)[nH]1 | 2% | 
9 | O=C(CC1NC(=O)NC1=O)/N=c1\scc(-c2ccccc2)n1-c1ccccc1[N+](=O)[O-] (stereo unspecified) | 17% | 
10 | O=C(CC1NC(=O)NC1=O)/N=c1\scc(-c2ccccc2)n1-c1ccc([N+](=O)[O-])cc1 (stereo unspecified) | 34% | 
11 | N=C(/N=c1\scc(-c2ccc(Br)cc2)n1-c1ccc2ccccc2c1)c1ccccn1 | 0% | 40%
12 | COc1ccc(-n2c(-c3ccccc3)cs/c2=N\C(=O)c2cc(=O)[nH]c(=O)[nH]2)cc1 | 9% | 8%
13 | CC(=O)c1ccc(-n2c(-c3ccccc3)cs/c2=N\C(=O)c2cc(=O)[nH]c(=O)[nH]2)cc1 | 12% | 8%
14 | O=C(/N=c1\scc(-c2ccccc2)n1-c1ccccc1[N+](=O)[O-])c1cc(=O)[nH]c(=O)[nH]1 | 25% | 
15 | COc1ccc(-c2cs/c(=N\C(=O)c3cc(=O)[nH]c(=O)[nH]3)n2-c2ccc([N+](=O)[O-])cc2)cc1 | 15% | 10%
16 | COc1ccccc1-n1c(-c2ccccc2)cs/c1=N\C(=N)c1ccccn1 | 23% | 
17 | O=C(CC1NC(=O)NC1=O)/N=c1\scc(-c2ccccc2)n1-c1ccc(Cl)cc1 (stereo unspecified) | 10% | 0%
18 | CC(=O)Oc1ccccc1C(=O)O [ASPIRIN] | 43% | 
19 | CC(C)Cc1ccc(C(C)C(=O)O)cc1 (stereo unspecified) [IBUPROFEN] | 39% | 50%
